From ChEMBL document CHEMBL4229380, “Arylureas derived from colchicine: Enhancement of colchicine oncogene downregulation activity” (Eur J Med Chem, 2018)
One block for each compound: values may come before it.

Legend:
HT-29 [1] = experiment: Induction of apoptosis in human HT-29 cells assessed as necrotic cells at 1 nM after 48 hrs by Annexin V-FITC staining-based flow cytometric analysis (reference value: 2 +/- 6%); format: functional
HT-29 [2] = experiment: Effect on VEGF protein expression in human HT-29 cells assessed as secreted VEGF level in culture media at 1 nM after 48 hrs by ELISA
HT-29 [3] = experiment: Effect on VEGFR2 protein expression in human HT-29 cells assessed as VEGFR2 level at 1 nM after 48 hrs by ELISA; format: functional
Procedure, shortened: (§1)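 HT-29 cells (1.5×10^5 per well, 24 h pre-culture) were treated 48 h and washed in PBS. They were lysed in Tris pH 7.4 buffer with detergents, phosphatase inhibitors, PMSF and protease inhibitors. Lysates were adjusted to 200 µg/mL protein (Bradford) and total c-Myc or VEGFR-2 was measured by sandwich ELISA kit. Values are % of DMSO control, ≥3 measurements.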

HT-29 [4] = experiment: Effect on c-MYC gene expression in human HT-29 cells assessed as c-MYC level at 1 nM after 48 hrs by RT-qPCR analysis; format: functional
Procedure, shortened: (§2)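 HT-29 cells at 70–80% confluence were seeded at 1.5×10^5 per well and left 24 h, then treated 48 h, with DMSO as control. Total RNA was extracted and VEGF-A, c-Myc and hTERT were quantified by TaqMan qPCR, normalized to β-actin and to living cell number. Results are % expression versus control, at least three measurements.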

HT-29 [5] = experiment: Effect on hTERT gene expression in human HT-29 cells assessed as hTERT level at 1 nM after 48 hrs by RT-qPCR analysis; format: functional; procedure, shortened: as §2
HT-29 [6] = experiment: Antiproliferative activity against human HT-29 cells after 2 days by MTT assay; format: functional, cell-based; settings: HT-29, 48 h
Procedure, shortened: (§3)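 Cells (5×10^3 per well) in DMEM with 10% FBS, glucose, glutamine and antibiotics were exposed to serial dilutions (stocks in DMSO) for 2 days at 37 °C, 5% CO2. MTT was added for 3 h, formazan was dissolved in DMSO and absorbance read at 490 nm. Viability was taken as % of untreated cells. IC50 was read graphically from three independent experiments.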

HT-29 [7] = experiment: Effect on VEGF gene expression in human HT-29 cells assessed as VEGF level at 1 nM after 48 hrs by RT-qPCR analysis; format: functional; procedure, shortened: as §2
HeLa = experiment: Antiproliferative activity against human HeLa cells after 2 days by MTT assay; format: functional, cell-based; settings: 48 h; procedure, shortened: as §3
HT-29 [8] = experiment: Effect on c-MYC protein expression in human HT-29 cells assessed as c-MYC level at 1 nM after 48 hrs by ELISA; format: functional; procedure, shortened: as §1
HT-29 [9] = experiment: Induction of apoptosis in human HT-29 cells assessed as apoptotic cells at 1 nM after 48 hrs by Annexin V-FITC staining-based flow cytometric analysis (reference value: 13 +/- 3%); format: functional
HT-29 [10] = experiment: Induction of apoptosis in human HT-29 cells assessed as viable cells at 1 nM after 48 hrs by Annexin V-FITC staining-based flow cytometric analysis (reference value: 82 +/- 1%); format: functional; settings: HT-29, 48 h, read-out: Activity
HEK293 = experiment: Antiproliferative activity against human HEK293 cells after 2 days by MTT assay; format: cell-based; settings: HEK293, 48 h; procedure, shortened: as §3
MCF7 = experiment: Antiproliferative activity against human MCF7 cells after 2 days by MTT assay; format: functional, cell-based; settings: MCF7, 48 h; procedure, shortened: as §3
HT-29 [11] = experiment: Effect on VEGF protein expression in human HT-29 cells assessed as secreted VEGF level in culture media at 0.5 nM after 48 hrs by ELISA
HT-29 [12] = experiment: Induction of apoptosis in human HT-29 cells assessed as necrotic cells at 2000 nM after 48 hrs by Annexin V-FITC staining-based flow cytometric analysis (reference value: 2 +/- 6%); format: functional
HT-29 [13] = experiment: Effect on c-MYC gene expression in human HT-29 cells assessed as c-MYC level at 0.5 nM after 48 hrs by RT-qPCR analysis; format: functional; procedure, shortened: as §2
HT-29 [14] = experiment: Induction of apoptosis in human HT-29 cells assessed as apoptotic cells at 2000 nM after 48 hrs by Annexin V-FITC staining-based flow cytometric analysis (reference value: 13 +/- 3%); format: functional
HT-29 [15] = experiment: Induction of apoptosis in human HT-29 cells assessed as viable cells at 2000 nM after 48 hrs by Annexin V-FITC staining-based flow cytometric analysis (reference value: 82 +/- 1%); format: functional; settings: HT-29, 48 h, read-out: Activity
HT-29 [16] = experiment: Effect on VEGFR2 protein expression in human HT-29 cells assessed as VEGFR2 level at 0.5 nM after 48 hrs by ELISA; format: functional; procedure, shortened: as §1
HT-29 [17] = experiment: Effect on hTERT gene expression in human HT-29 cells assessed as hTERT level at 0.5 nM after 48 hrs by RT-qPCR analysis; format: functional; procedure, shortened: as §2
HT-29 [18] = experiment: Effect on c-MYC protein expression in human HT-29 cells assessed as c-MYC level at 0.5 nM after 48 hrs by ELISA; format: functional; procedure, shortened: as §1
HT-29 [19] = experiment: Effect on VEGF gene expression in human HT-29 cells assessed as VEGF level at 0.5 nM after 48 hrs by RT-qPCR analysis; format: functional; procedure, shortened: as §2

IC50 (HT-29 [6]): 1.2 nM
IC50 (HeLa): 12 nM
IC50 (MCF7): 1.5 nM
SMILES: COc1cc2c(c(OC)c1OC)-c1ccc(OC)c(=O)cc1[C@@H](NC(=O)Nc1ccc(-c3ccccc3)cc1)CC2
Activity (HT-29 [1]): 3%
Activity (HT-29 [2]): 72%
Activity (HT-29 [3]): 74%
Activity (HT-29 [4]): 85%
Activity (HT-29 [5]): 60%
Activity (HT-29 [7]): 72%
Activity (HT-29 [8]): 119%
Activity (HT-29 [9]): 11%
viability at 0.001 µM (HT-29 [10]): 86%
IC50 (HEK293): 1.7 nM

IC50 (HT-29 [6]): 0.71 nM
IC50 (HeLa): 3 nM
IC50 (MCF7): 0.9 nM
SMILES: COc1cc2c(c(OC)c1OC)-c1ccc(OC)c(=O)cc1[C@@H](NC(=O)Nc1ccc(C)cc1Cl)CC2
Activity (HT-29 [11]): 75%
Activity (HT-29 [12]): 1%
Activity (HT-29 [13]): 85%
Activity (HT-29 [14]): 33%
viability at 2 µM (HT-29 [15]): 66%
Activity (HT-29 [16]): 45%
Activity (HT-29 [17]): 80%
Activity (HT-29 [18]): 112%
Activity (HT-29 [19]): 70%
IC50 (HEK293): 3 nM
